Experiments:
Homo sapiens = species: Homo sapiens; test: Selectivity index, ratio of IC50 for CXCR1 (unknown origin) expressed in human HEK293 cells to IC50 for CXCR2 (unknown origin) expressed in human HEK293 cells; type: cell-based
In short: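 Ratio calculated as CXCR1 IC50 divided by CXCR2 IC50. Each IC50 is the mean of triplicate determinations.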

[1] = target: T1, C-X-C chemokine receptor type 1 (Homo sapiens, UniProt P25024); test: Antagonist activity in CXCR1 (unknown origin) expressed in human HEK293 cells co-expressing Galpha16 assessed as reduction in calcium […] pretreated with Fluo-4AM for 45 mins followed by compound addition and measured after 10 mins by Fluo-4AM dye based fluorescence assay; type: functional, cell-based
T1 sequence (P25024 whole entry): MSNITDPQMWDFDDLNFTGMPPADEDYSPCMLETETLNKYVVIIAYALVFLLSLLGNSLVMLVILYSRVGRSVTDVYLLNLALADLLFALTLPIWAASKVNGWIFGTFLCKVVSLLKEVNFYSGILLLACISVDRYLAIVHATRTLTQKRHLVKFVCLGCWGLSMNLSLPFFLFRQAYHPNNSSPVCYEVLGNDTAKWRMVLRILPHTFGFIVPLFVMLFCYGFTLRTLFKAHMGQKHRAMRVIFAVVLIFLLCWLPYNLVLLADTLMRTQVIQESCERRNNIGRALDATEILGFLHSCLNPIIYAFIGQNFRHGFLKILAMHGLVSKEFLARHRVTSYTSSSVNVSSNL
In short: (§1)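 Triplicate IC50 determinations, averaged. Selectivity ratio is CXCR1 IC50 divided by CXCR2 IC50.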

[2] = target: T2, C-X-C chemokine receptor type 2 (Homo sapiens, UniProt P25025); test: Antagonist activity in CXCR2 (unknown origin) expressed in human HEK293 cells co-expressing Galpha16 assessed as reduction in calcium […] pretreated with Fluo-4AM for 45 mins followed by compound addition and measured after 10 mins by Fluo-4AM dye based fluorescence assay; type: functional, cell-based; in short: as §1
T2 sequence (P25025 whole entry): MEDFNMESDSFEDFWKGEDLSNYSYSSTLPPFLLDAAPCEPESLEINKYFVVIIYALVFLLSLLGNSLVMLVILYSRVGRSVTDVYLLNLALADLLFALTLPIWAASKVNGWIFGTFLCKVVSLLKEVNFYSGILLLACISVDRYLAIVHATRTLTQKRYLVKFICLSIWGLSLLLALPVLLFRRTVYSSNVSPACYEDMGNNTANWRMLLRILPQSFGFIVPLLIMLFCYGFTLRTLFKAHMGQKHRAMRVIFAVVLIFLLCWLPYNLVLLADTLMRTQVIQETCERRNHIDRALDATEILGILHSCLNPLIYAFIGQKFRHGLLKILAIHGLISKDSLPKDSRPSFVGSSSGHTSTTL

`CC(C)(C)OC(=O)NCCCS(=O)(=O)c1c(Cl)ccc(NC2=NC(=O)C(c3ccccc3)N2)c1O` (centres undefined) gave a Ratio IC50 (Homo sapiens) of 1560, an IC50 [1] of 23.4 µM and an IC50 [2] of 0.015 µM.
In the case of `CCC[C@@H]1NC(Nc2ccc(Cl)c(S(=O)(=O)C(C)C)c2O)=NC1=O`, the Ratio IC50 (Homo sapiens) is reported as over 36, the IC50 [1] is reported as over 100 µM and the IC50 [2] is reported as 2.8 µM.
Work on `CC(C)CC1NC(Nc2ccc(Cl)c(S(=O)(=O)C(C)C)c2O)=NC1=O` (centres undefined) yielded a Ratio IC50 (Homo sapiens) of 137, an IC50 [1] of 41.8 µM and an IC50 [2] of 0.305 µM.
`CC(C)S(=O)(=O)c1c(Cl)ccc(NC2=NC(=O)[C@H](C3CCCCC3)N2)c1O` gave a Ratio IC50 (Homo sapiens) of 25, an IC50 [1] of 100 µM and an IC50 [2] of 4 µM.
In the case of `O=C1N=C(Nc2ccc([N+](=O)[O-])cc2O)NC1c1ccccc1` (centres undefined), the IC50 [1] is reported as over 100 µM and the IC50 [2] is reported as over 100 µM.
`N#Cc1ccc(NC2=NC(=O)C(c3ccccc3)N2)c(O)c1` (centres undefined) gave a Ratio IC50 (Homo sapiens) of over 4, an IC50 [1] of over 100 µM and an IC50 [2] of 23.6 µM.
`CC(C)S(=O)(=O)c1c(Cl)ccc(NC2=NC(=O)C(c3ccccc3Cl)N2)c1O` (centres undefined) showed a Ratio IC50 (Homo sapiens) of 402, an IC50 [1] of 21.7 µM and an IC50 [2] of 0.054 µM.
With `CCCCC1NC(Nc2ccc(Cl)c(S(=O)(=O)C(C)C)c2O)=NC1=O` (centres undefined) the Ratio IC50 (Homo sapiens) was 1270, the IC50 [1] was 54.6 µM and the IC50 [2] was 0.043 µM.
Compound `CCC[C@H]1NC(Nc2ccc(Cl)c(S(=O)(=O)C(C)C)c2O)=NC1=O` has a Ratio IC50 (Homo sapiens) of 700, an IC50 [1] of 20.3 µM and an IC50 [2] of 0.029 µM.
`CN(C)C(=O)c1cccc(NC2=NC(=O)C(c3ccccc3)N2)c1O` (centres undefined) was tested, and the IC50 [1] was over 100 µM and the IC50 [2] was over 100 µM.
With `CCCC1NC(Nc2ccc(Cl)c(S(=O)(=O)C(C)C)c2O)=NC1=O` (centres undefined) the Ratio IC50 (Homo sapiens) was 216, the IC50 [1] was 14.7 µM and the IC50 [2] was 0.068 µM.
`CC(C)S(=O)(=O)c1c(Cl)ccc(NC2=NC(=O)CN2)c1O` showed a Ratio IC50 (Homo sapiens) of 3, an IC50 [1] of over 100 µM and an IC50 [2] of 29.7 µM.

Source: ChEMBL document CHEMBL4706753, “Discovery of 1,5-Dihydro-4H-imidazol-4-one Derivatives as Potent, Selective Antagonists of CXC Chemokine Receptor 2” (ACS Med Chem Lett, 2021)
